Here are results for 39 molecules from ChEMBL document CHEMBL4219104, “Bicyclo((aryl)methyl)benzamides as inhibitors of GlyT1” (Bioorg Med Chem Lett, 2018).

The nature of series [1]: Equilibrium solubility of the compound in phosphate buffer at pH 7.4 by UV-HPLC analysis. Format: physicochemical. The gist of the method:
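Equilibrium solubility determined at pH 7.4.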

Series [2] in a line: Octanol-water partition coefficient, log D of the compound at pH 7.4. Format: physicochemical. The procedure, abridged: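 logD determined empirically as ratio of compound partitioned between octanol and water at pH 7.4.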
Series [3] in a line: Volume of distribution at steady state in Sprague-Dawley rat at 3 umol/kg, iv. The class given is ADME, organism-based. Conditions: in vivo, read-out: Vdss.
Series [4] is described as follows: Ratio of drug level in brain to plasma in Sprague-Dawley rat at 3 umol/kg, iv. Format: ADME. Conditions: read-out: BPR.
Series [5] can be described thus: Cmax in Sprague-Dawley rat at 9 umol/kg, po. Format: ADME, organism-based. Also on record: dose 9 umol/kg, route oral. Conditions: in vivo.
Series [6] is described as follows: Tmax in Sprague-Dawley rat at 9 umol/kg, po. The class given is ADME, organism-based. Conditions: in vivo.
The nature of series [7]: Oral bioavailability in Sprague-Dawley rat at 9 umol/kg. Format: ADME, organism-based. As to conditions: in vivo.
Series [8] can be described thus: Ratio of drug level in brain to plasma in sc dosed CD-1 mouse. Format: ADME, organism-based. As to conditions: read-out: BPR. The procedure, abridged: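 CD-1 mice dosed subcutaneously; brain and plasma levels compared as brain-to-plasma ratio.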

Converted amounts (≈) assume the structure as drawn.

`CSc1ncccc1C(=O)N[C@H](c1ccccc1)C12CCC(CC1)CN2C` yielded a thermodynamic solubility in series [1] above 500 µM. The log distribution coefficient (logD) in series [2] worked out at 1.3. In series [2], `Cc1cccc(C)c1C(=O)NC(c1ccc(S(=O)(=O)CC2CC2)cc1)C12CCC(CC1)CN2C` (stereo not given) showed a logD of 2. Turning to `CN1CC2CCC1(C(NC(=O)c1cccc(C(F)(F)F)c1Cl)c1cccc(Br)c1)CC2` (racemic), the logD in series [2] came to 3.3.

The molecule `Cc1ccnc(C)c1C(=O)N[C@H](c1ccccc1)C12CCC(CC1)CN2C` registered a solubility (thermodynamic) in series [1] of 373 µM (≈ 136 µg/mL). This molecule returned a logD in series [2] of 0.8. In turn, `CN1CC2CCC1([C@H](NC(=O)c1cccc(C(F)(F)F)c1Cl)c1ccccc1)CC2` showed a thermodynamic solubility in series [1] above 482 µM. This molecule returned a logD in series [2] of 2.7.

As to `Cc1cccc(C)c1C(=O)NC(c1ccccc1)C12CCC(CC1)N2C(C)C` (stereo not given), the logD in series [2] is 1.9.

`CN1CC2CCC1([C@H](NC(=O)c1c(Cl)cncc1Cl)c1ccccc1)CC2` had a solubility (thermodynamic) in series [1] of 481 µM (≈ 194 µg/mL). The molecule further gave a logD in series [2] of 1.4. `CN1CC2CCC1([C@H](NC(=O)c1c(Cl)ccnc1Cl)c1ccccc1)CC2` had a solubility (thermodynamic) in series [1] above 500 µM. In series [2], this molecule had a logD of 1.1. Turning to `Cc1cccc(C(NC(=O)c2cccc(C(F)(F)F)c2Cl)C23CCC(CC2)CN3C)c1` (racemic), the logD in series [2] was 3. The molecule `CN1CC2CCC1(C(NC(=O)c1cccc(C(F)(F)F)c1Cl)c1cccnc1)CC2` (racemic) displayed a logD in series [2] of 2.3.

In series [1], `CN1CC2CCC1([C@H](NC(=O)c1c(N)cccc1Cl)c1ccccc1)CC2` registered a solubility (thermodynamic) of 462 µM (≈ 177 µg/mL). For the same molecule, in series [2], the logD is 1.3. `Cc1cccc(C)c1C(=O)N[C@H](c1ccccc1)C12CCC(CC1)CN2C` came in with a solubility (thermodynamic) in series [1] of 414 µM (≈ 150 µg/mL). The same molecule gave a logD in series [2] of 1.9. Also, the Vd in series [3] came out at 1.8 L/kg. Besides, the Kp in series [4] came out at 0.2; in series [8], 0.4. In series [5], the Cmax came to 2450 nM. Moreover, the Tmax in series [6] was determined as 1 h. Further, the bioavailability in series [7] is 105%. For `Cc1cccc(C)c1C(=O)NC(c1ccncc1)C12CCC(CC1)CN2C` (stereo not given), in series [2], the logD came out at 1.4.

For `COc1cncc(Cl)c1C(=O)N[C@H](c1ccccc1)C12CCC(CC1)CN2C`, the solubility (thermodynamic) in series [1] was above 500 µM. Further, in series [2], the logD was 1. For `CN1CC2CCC1([C@H](NC(=O)c1ccnc(C(F)(F)F)c1F)c1ccccc1)CC2`, in that order: above 500 µM and 2.4. With `COc1ccc(C(NC(=O)c2cccc(C(F)(F)F)c2Cl)C23CCC(CC2)CN3C)cc1` (racemic), the logD in series [2] was found to be 2.7. Molecule `CCN1C2CCC1(C(NC(=O)c1c(C)cccc1C)c1ccccc1)CC2` (stereo not given) had a logD in series [2] of 2.1. Molecule `CCN1CC2CC1(C(NC(=O)c1c(C)cccc1C)c1ccccc1)C2` (stereo not given) registered a logD in series [2] of 1.1. In the case of `CN1CC2CCC1([C@@H](NC(=O)c1cccc(C(F)(F)F)c1Cl)c1ccccc1)CC2`, the solubility (thermodynamic) in series [1] was above 500 µM. Also, in series [2], the logD is 2.7. The molecule `Cc1cccc(C)c1C(=O)NC(c1ccccc1)C12CC(CN1C)C2` (stereo not given) displayed a logD in series [2] of 1.1.

Consider `Cc1cccc(C)c1C(=O)NC(c1ccccc1)C12CC(CN1)C2` (stereo not given), for which, in series [2], the logD came to 0.8.

Regarding `CN1CC2CCC1([C@H](NC(=O)c1c(Cl)cccc1Cl)c1ccccc1)CC2`, in series [1], the solubility (thermodynamic) is above 500 µM. This molecule came in with a logD in series [2] of 1.9. `CN1CC2CCC1([C@H](NC(=O)c1ccncc1Br)c1ccccc1)CC2`: in series [1], the thermodynamic solubility is above 500 µM. In the case of `Cc1ccccc1C(NC(=O)c1cccc(C(F)(F)F)c1Cl)C12CCC(CC1)CN2C` (racemic), the logD in series [2] stood at 3. Same read-out and setting: under `Cc1cccc(C)c1C(=O)NC(c1ccncc1)C12CCC(CC1)N2` (stereo not given) stands 0.9; under `Cc1cccc(C)c1C(=O)NC(c1ccccc1)C12CCC(CC1)N2C` (stereo not given), 1.9. Still for that read-out and setting: under `CN1CC2CCC1(C(NC(=O)c1cccc(C(F)(F)F)c1Cl)c1ccncc1)CC2` (racemic) stands 2.4. Turning to `CN1CC2CCC1([C@H](NC(=O)c1cccc(Cl)c1Cl)c1ccccc1)CC2`, the solubility (thermodynamic) in series [1] was found to be 493 µM (≈ 199 µg/mL). The same molecule showed a logD in series [2] of 2.2. For `COc1cccc(OC)c1C(=O)N[C@H](c1ccccc1)C12CCC(CC1)CN2C` the same measures were 495 µM (≈ 195 µg/mL) and 0.7. Take `Cc1ccc(C(NC(=O)c2c(C)cccc2C)C23CCC(CC2)CN3C)o1` (stereo not given): the logD in series [2] came to 1.5. As for `CN1CCCC[C@H]1[C@@H](NC(=O)c1cccc(C(F)(F)F)c1Cl)c1ccccc1`, in series [1], the solubility (thermodynamic) was 124 µM (≈ 50.9 µg/mL). In series [2], this molecule gave a logD of 2.9.

As to `Cc1cccc(C)c1C(=O)NC(c1ccccc1)C12CCC(CC1)N2` (stereo not given), the logD in series [2] was 1.4. Same read-out and setting: the figure for `CN1CC2CCC1(C(NC(=O)c1cccc(C(F)(F)F)c1Cl)c1ccccn1)CC2` (racemic) is 1.6; for `CN1CC2CCC1(C(NC(=O)c1cccc(C(F)(F)F)c1Cl)c1ccccc1)CC2` (racemic) it is 2.7.

Regarding `Cc1cccc(C)c1C(=O)NC(c1ccccc1)C12CCC(CC1)CN2` (stereo not given), the logD in series [2] was 1.3. For the molecule `Cc1cccc(C)c1C(=O)NC(c1ccccc1)C12CCC(CC1)N2C1CC1` (stereo not given), the logD in series [2] was determined as 1.1. Same read-out and setting: the figure for `CN1CC2CCC1(C(NC(=O)c1cccc(C(F)(F)F)c1Cl)c1ccco1)CC2` (racemic) is 2; for `Cc1cccc(C)c1C(=O)NC(c1cccc(-c2cnn(C)c2)c1)C12CCC(CC1)CN2C` (stereo not given) it is 2.1. Turning to `CN1CC2CCC1([C@H](NC(=O)c1ccnc(Cl)c1Cl)c1ccccc1)CC2`, the solubility (thermodynamic) in series [1] turned out to be 498 µM (≈ 201 µg/mL). In series [2], this molecule registered a logD of 2.2.

The term solubility (thermodynamic) denotes the concentration in solution at equilibrium with solid. The term logD denotes lipophilicity at a set pH, counting ionised and neutral species. For orientation: Cmax means the peak of the concentration-time curve. What is called Tmax is the time from dosing to the highest level.
